According to ChEMBL document CHEMBL3286252, “Synthesis, biological evaluation and structure-activity relationship of new GABA uptake inhibitors, derivatives of 4-aminobutanamides” (Eur J Med Chem, 2014):
Activity calls are given as the source filed them.

How the values were obtained:
Mus musculus [1] = assay: Anticonvulsant activity in albino Swiss (CD-1) mouse assessed as protection against electrically-induced tonic hind limb extension at 30 to 100 mg/kg measured after single electroshock by maximal electroshock test; assay type: functional, organism-based; conditions: Hindlimb
Outline: (§1)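 Mice received a 25 mA, 0.2 s stimulus through auricular electrodes. The endpoint was tonic extension of the hind limbs after a single shock, scored in vehicle- and drug-treated groups.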

Mus musculus [2] = assay: Anticonvulsant activity in albino Swiss (CD-1) mouse assessed as current intensity required to induce 50% tonic hind limb extensions at 100 mg/kg, ip after 60 mins by electroconvulsive threshold test (reference value: 6.61 mA); assay type: functional, Hindlimb; conditions: route intraperitoneal
GABA transporter 2 = target: T1, GABA transporter 2 (Mus musculus, UniProt P31651); assay: Inhibition of mouse GAT2 expressed in HEK293 cells assessed as decrease in [3H]GABA uptake; assay type: cell-based
T1 sequence (P31651 whole entry): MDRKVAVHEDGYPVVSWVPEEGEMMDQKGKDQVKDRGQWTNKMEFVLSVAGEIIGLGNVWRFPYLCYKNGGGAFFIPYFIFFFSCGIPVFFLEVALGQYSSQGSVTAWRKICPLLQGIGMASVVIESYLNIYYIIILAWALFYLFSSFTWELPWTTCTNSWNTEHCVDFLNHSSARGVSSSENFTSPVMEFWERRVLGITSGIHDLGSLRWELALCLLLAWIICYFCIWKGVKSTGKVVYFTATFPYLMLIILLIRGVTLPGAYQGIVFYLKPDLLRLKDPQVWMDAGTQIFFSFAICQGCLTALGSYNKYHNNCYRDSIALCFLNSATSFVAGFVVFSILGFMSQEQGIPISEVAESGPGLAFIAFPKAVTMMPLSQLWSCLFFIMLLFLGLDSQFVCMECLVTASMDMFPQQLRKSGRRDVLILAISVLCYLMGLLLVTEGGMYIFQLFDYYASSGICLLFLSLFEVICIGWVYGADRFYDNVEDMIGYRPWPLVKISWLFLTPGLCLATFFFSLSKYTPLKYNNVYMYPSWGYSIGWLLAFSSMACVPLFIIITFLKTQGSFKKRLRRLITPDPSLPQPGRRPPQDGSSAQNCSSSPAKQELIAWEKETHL

Mus musculus [3] = assay: Anticonvulsant activity against pentylenetetrazole-induced seizure in albino Swiss (CD-1) mouse assessed as decrease in seizure episodes at 100 mg/kg, ip administered 60 mins prior to PTZ challenge; assay type: functional; conditions: route intraperitoneal
Outline: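 Male CD-1 mice, 18–22 g, given compound or vehicle i.p. 60 min before PTZ 100 mg/kg s.c. Each mouse observed alone for 30 min for clonic seizures: whole-body clonus over 3 s with loss of righting reflex. Read-outs: latency to first clonus, number of seizure episodes, and deaths within 30 min. Groups of 7–10 mice, compared with vehicle.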

Mus musculus [4] = assay: Anticonvulsant activity against pentylenetetrazole-induced seizure in albino Swiss (CD-1) mouse assessed as prolongation of latency time to first seizure episode at 100 mg/kg, ip administered 60 mins prior to PTZ challenge; assay type: functional; conditions: route intraperitoneal
Outline: (§2)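 Male CD-1 mice (18–22 g) given compound or vehicle i.p. 60 min before PTZ 100 mg/kg s.c. Each mouse was then caged alone and watched for 30 min for clonic seizures, meaning whole-body clonus lasting >3 s with loss of righting reflex. Recorded: latency to first clonus, number of seizure episodes, and deaths within 30 min. Analysis: ANOVA/Dunnett or t-test; mortality by Fisher's exact test; 7–10 mice per group.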

Mus musculus [5] = assay: Anticonvulsant activity against pentylenetetrazole-induced seizure in albino Swiss (CD-1) mouse assessed as decrease in mortality rate at 30 to 100 mg/kg, ip administered 60 mins prior to PTZ challenge; assay type: functional, organism-based; outline: as §2
Mus musculus [6] = assay: Anticonvulsant activity against pentylenetetrazole-induced seizure in albino Swiss (CD-1) mouse assessed as prolongation of latency time to first seizure episode at 30 mg/kg, ip administered 60 mins prior to PTZ challenge; assay type: functional, organism-based; set-up: dose 30 mg/kg; outline: as §2
Mus musculus [7] = assay: Anticonvulsant activity in albino Swiss (CD-1) mouse assessed as protection against seizures at 100 mg/kg, ip after 60 mins by electroconvulsive threshold test; assay type: functional, organism-based; set-up: dose 100 mg/kg
Mus musculus [8] = assay: Anticonvulsant activity against pentylenetetrazole-induced seizure in albino Swiss (CD-1) mouse assessed as decrease in seizure episodes at 15 mg/kg, ip administered 60 mins prior to PTZ challenge; assay type: functional; conditions: route intraperitoneal; outline: as §2
Mus musculus [9] = assay: Anticonvulsant activity against pilocarpine-induced seizure in albino Swiss (CD-1) mouse assessed as prolongation of latency time to death at 70 mg/kg, ip administered 60 mins before pilocarpine challenge; assay type: functional; conditions: route intraperitoneal
Outline: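 Male CD-1 mice dosed i.p. with compound or vehicle (1% Tween 80). Scopolamine butylbromide 1 mg/kg i.p. given 45 min before pilocarpine; pilocarpine 400 mg/kg i.p. given 60 min after compound. Observed 1 h. Latency to tonic-clonic seizure and latency to death recorded, cut-off 60 min. 7–8 mice per group, mean ± SEM, Student's t-test against vehicle.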

Mus musculus [10] = assay: Anticonvulsant activity against pentylenetetrazole-induced seizure in albino Swiss (CD-1) mouse assessed as delay in onset of seizures at 15 mg/kg, ip administered 60 mins prior to PTZ challenge; assay type: functional; conditions: route intraperitoneal; outline: as §2
Mus musculus [11] = assay: Toxicity in albino Swiss (CD-1) mouse assessed as mortality at 100 mg/kg, ip measured after single electroconvulsive electroshock exposure; assay type: organism-based; set-up: dose 100 mg/kg, route intraperitoneal; conditions: in vivo
Outline: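 Male CD-1 mice given 100 mg/kg i.p. 60 min before electroconvulsive threshold testing. Groups shocked at graded currents to give 10–90% of animals with seizures; CS50 for tonic hind-limb extension estimated by log-probit. Mortality noted after a single electroconvulsive shock, compared with controls.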

Mus musculus [12] = assay: Anticonvulsant activity in albino Swiss (CD-1) mouse assessed as decrease in animals with tonic hind limb extensions at 100 mg/kg by maximal electroshock test; assay type: functional; conditions: Hindlimb; outline: as §1
Mus musculus [13] = assay: Anticonvulsant activity in albino Swiss (CD-1) mouse assessed as protection against electrically-induced tonic hind limb extension at 30 mg/kg by maximal electroshock test; assay type: functional, organism-based; set-up: dose 30 mg/kg; conditions: Hindlimb; outline: as §1
Mus musculus [14] = assay: Anticonvulsant activity against pentylenetetrazole-induced seizure in albino Swiss (CD-1) mouse assessed as decrease in mortality rate at 30 mg/kg, ip administered 60 mins prior to PTZ challenge; assay type: functional, organism-based; set-up: dose 30 mg/kg; outline: as §2
Mus musculus [15] = assay: Anticonvulsant activity against pentylenetetrazole-induced seizure in albino Swiss (CD-1) mouse assessed as delay in onset of seizures at 30 mg/kg, ip administered 60 mins prior to PTZ challenge; assay type: functional; conditions: route intraperitoneal; outline: as §2
[16] = Toxicity in albino Swiss (CD-1) mouse assessed as mortality at 100 mg/kg measured after electroshock exposure; assay type: organism-based; set-up: dose 100 mg/kg; conditions: in vivo, read-out: Activity
Outline: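 Male CD-1 mice given 100 mg/kg i.p. 60 min before the maximal electroshock test. Stimulus 25 mA for 0.2 s through auricular electrodes; endpoint tonic hind-limb extension. Deaths after the shock compared with the vehicle group.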

Mus musculus [17] = assay: Anticonvulsant activity against pilocarpine-induced seizure in albino Swiss (CD-1) mouse assessed as prolongation of latency time to seizures at 70 mg/kg, ip administered 60 mins before pilocarpine challenge; assay type: functional; conditions: route intraperitoneal
Outline: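 CD-1 mice received compound or vehicle (1% Tween 80) i.p. 60 min before pilocarpine 400 mg/kg i.p. Scopolamine butylbromide 1 mg/kg i.p. was given 45 min before pilocarpine. 7–8 mice per group; Student's t-test versus vehicle; mean ± SEM.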

Compound	Activity (Mus musculus [1])	CS50 (Mus musculus [2]) [mA]	IC50 (GABA transporter 2) [µM]	inhibition in vivo at 100 mg/kg (Mus musculus [3]) [%]	Activity (Mus musculus [4]) [%]	inhibition (Mus musculus [5])	Activity (Mus musculus [6])	Activity (Mus musculus [7])	inhibition in vivo at 15 mg/kg (Mus musculus [8]) [%]	Activity (Mus musculus [9]) [%]	Activity (Mus musculus [10]) [%]	Activity (Mus musculus [11])	inhibition in vivo at 100 mg/kg (Mus musculus [12]) [%]	Activity (Mus musculus [13])	inhibition (Mus musculus [14])	Activity (Mus musculus [15]) [%]	mortality [16] [%]	Activity (Mus musculus [17]) [%]
NCCC(C(=O)NCc1ccccc1Cl)N1CCN(C(c2ccccc2)c2ccccc2)CC1 (centres undefined)	inactive	6.22	21.9	53	100	Active	inactive	–	–	–	–	–	–	–	–	–	–	–
NCCC(C(=O)NCc1ccc(Cl)cc1)N1CCN(C(c2ccccc2)c2ccccc2)CC1 (centres undefined)	–	–	20.9	–	–	–	–	inactive	58	71.1	58	Toxic	44	inactive	Active	217	65	113.4
